ChEMBL document CHEMBL1133660, “A potential melanoma tracer: synthesis, radiolabeling, and biodistribution in mice of a new nitridotechnetium bis(aminothiol) derivative pharmacomodulated by a N-(diethylaminoethyl)benzamide” (J Med Chem, 2000)

Assays:
[1] = Tumor / liver ratio observed after 3 hours of injection; type: ADME, tissue-based
[2] = organism: Mus musculus; experiment: Tissue biodistribution of the syn isomer in the B16 murine melanoma tumor in mice at 6 hours; type: ADME, organism-based; settings: in vivo
Method in brief: (§1)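 Male C57BL/6 J1 co mice given 5 × 10^5 viable B16 melanoma cells subcutaneously; tumors palpable after 10 days. 0.74 MBq 99mTc-labeled complex injected iv via tail vein. n = 3 per time point; sacrifice by exsanguination at 5 min, 15 min, 1, 3, 6 and 24 h. Tissues weighed and γ-counted; results as % injected dose/gram of tissue.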

[3] = Tumor / liver ratio observed after 1 hour of injection; type: ADME, tissue-based
[4] = organism: Mus musculus; experiment: Tissue biodistribution of the syn isomer in the B16 murine melanoma tumor in mice at 24 hours; type: ADME, organism-based; settings: in vivo; method in brief: as §1
[5] = organism: Mus musculus; experiment: Tissue biodistribution of the syn isomer in the B16 murine melanoma tumor in mice at 3 hours; type: ADME, organism-based; settings: in vivo; method in brief: as §1
[6] = Tumor / liver ratio observed after 24 hours of injection; type: ADME, tissue-based
[7] = organism: Mus musculus; experiment: Tissue biodistribution of the syn isomer in the B16 murine melanoma tumor in mice at 1 hour; type: ADME, organism-based; settings: in vivo; method in brief: as §1
[8] = Tumor / liver ratio observed after 6 hours of injection; type: ADME
[9] = (§2) Partition coefficient (logP); type: physicochemical; settings: octanol/water
Method in brief: (§3)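 Partition between octanol and pH 7.4 Tris buffer, reported as log P.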

[10] = as §2; type: physicochemical; settings: octanol/water; method in brief: as §3; remark: listed apart in the source

Tumor/liver ratio [1] | ID/g [2] | Tumor/liver ratio [3] | ID/g [4] | ID/g [5] | Tumor/liver ratio [6] | ID/g [7] | Tumor/liver ratio [8] | logP [9] | logP [10] | Molecule
0.1 | 0.11% | 0.18 | 0.04% | 0.2% | 0.06 | 0.75% | 0.1 |  |  | (TcN-BAT)nitridotechnetium complex of bis(aminoethanethiol)
 |  |  |  |  |  |  |  | -0.45 | -0.3 | CCN(CC)CCNC(=O)c1ccc(COCC(CNCC(C)(C)S)NCC(C)(C)S)cc1 (stereo not drawn)
1.05 | 3.53% | 1.12 | 0.79% | 3.85% | 4.94 | 6.75% | 3.71 |  |  | CCN(CC)CCNC(=O)c1ccc([125I])cc1
